Results published in ChEMBL document CHEMBL1255304, “In vitro phenotypic susceptibility of human immunodeficiency virus type 2 clinical isolates to protease inhibitors” (Antimicrob Agents Chemother, 2008).

How the values were obtained:
[1] = test system: Human immunodeficiency virus 2; assay: Antiviral activity against HIV 2 subtype H expressing 10I-34E-40P-41Y-60H-63N-70T-73G-82F-89L-92E protease gene sequence from HIV2 infected patient plasma and PBMC obtained at T1 during compound treatment measured after 13 months; type: functional, organism-based; settings: Human immunodeficiency virus 2, subtype H
Summary of the method: (§1)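 Virus isolated by PBMC coculture from patient samples taken before (T0) or during (T1, T2) protease inhibitor exposure, with protease genes sequenced from plasma and PBMC isolates. Susceptibility was tested in the ANRS PBMC assay, and the 50% inhibitory concentration (IC50) was reported.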

[2] = test system: Human immunodeficiency virus 2; assay: Antiviral activity against HIV 2 subtype A clinical isolate expressing 14H-17D-43T-68N/D protease gene sequence from HIV2 infected patient plasma and PBMC obtained before compound treatment measured after 13 months; type: functional, organism-based; settings: Human immunodeficiency virus 2, subtype A; summary of the method: as §1
[3] = test system: Human immunodeficiency virus 2; assay: Antiviral activity against HIV 2 subtype A clinical isolate expressing 5L/F-14Y/H-17G/D-43T-54I/M-62V/A-70R/K-71I protease gene sequence from HIV2 infected patient plasma and PBMC obtained at T1 during compound treatment measured after 13 months; type: functional, organism-based; settings: Human immunodeficiency virus 2, subtype A; summary of the method: as §1
[4] = test system: Human immunodeficiency virus 2; assay: Antiviral activity against HIV 2 subtype A clinical isolate expressing 14H-60K/N-65E protease gene sequence from HIV2 infected patient plasma and PBMC obtained before compound treatment measured after 13 months; type: functional, organism-based; settings: Human immunodeficiency virus 2, subtype A; summary of the method: as §1
[5] = test system: Human immunodeficiency virus 2; assay: Antiviral activity against HIV 2 subtype A clinical isolate expressing 54M-65E-71I-74N-90M protease gene sequence from HIV2 infected patient plasma and PBMC obtained at T1 during compound treatment measured after 13 months; type: functional, organism-based; settings: Human immunodeficiency virus 2, subtype A; summary of the method: as §1
[6] = test system: Human immunodeficiency virus 2; assay: Antiviral activity against HIV 2 subtype A clinical isolate expressing 10I-17D-40D-43I-46V-66V/A-70R/K protease gene sequence from HIV2 infected patient plasma and PBMC obtained before compound treatment measured after 13 months; type: functional, organism-based; settings: Human immunodeficiency virus 2, subtype A; summary of the method: as §1
[7] = test system: Human immunodeficiency virus 2; assay: Antiviral activity against HIV 2 subtype A clinical isolate expressing 10I-17D-40D-43I-45K/R-46V-54M-64I/V-69K/R-71V/I-90M protease gene sequence from HIV2 infected patient plasma and PBMC obtained at T1 during compound treatment measured after 13 months; type: functional, organism-based; settings: Human immunodeficiency virus 2, subtype A; summary of the method: as §1
[8] = test system: Human immunodeficiency virus 2; assay: Antiviral activity against HIV 2 subtype A clinical isolate expressing 14H-40D-70K-72R/K-91T/S protease gene sequence from HIV2 infected patient plasma and PBMC obtained before compound treatment measured after 13 months; type: functional, organism-based; settings: Human immunodeficiency virus 2, subtype A; summary of the method: as §1
[9] = test system: Human immunodeficiency virus 2; assay: Antiviral activity against HIV 2 subtype A clinical isolate expressing 10I-40D-43I-70K-82F-84V-85L-89V-90M-91T/L-98N/K protease gene sequence from HIV2 infected patient plasma and PBMC obtained at T1 during compound treatment measured after 13 months; type: functional, organism-based; settings: Human immunodeficiency virus 2, subtype A; summary of the method: as §1
[10] = test system: Human immunodeficiency virus 2; assay: Antiviral activity against HIV 2 subtype A clinical isolate expressing 10V/I-40D-43I-56V-70K-82F-84V-89V-90M protease gene sequence from HIV2 infected patient plasma and PBMC obtained at T2 during compound treatment measured after 3 months; type: functional, organism-based; settings: Human immunodeficiency virus 2, subtype A; summary of the method: as §1
[11] = test system: Human immunodeficiency virus 2; assay: Antiviral activity against HIV 2 subtype B clinical isolate expressing 14Y-61N-99L protease gene sequence from HIV2 infected patient plasma and PBMC obtained before compound treatment measured after 13 months; type: functional, organism-based; settings: Human immunodeficiency virus 2, subtype B\r\n; summary of the method: as §1
[12] = test system: Human immunodeficiency virus 2; assay: Antiviral activity against HIV 2 subtype B clinical isolate expressing 14Y-19P-33I-61N-71I-75M-84V-90M protease gene sequence from HIV2 infected patient plasma and PBMC obtained at T1 during compound treatment measured after 13 months; type: functional, organism-based; settings: Human immunodeficiency virus 2, subtype B\r\n; summary of the method: as §1
[13] = test system: Human immunodeficiency virus 2; assay: Antiviral activity against HIV 2 subtype B clinical isolate expressing 14Y-19P-61N-64V-71I-90M-95I protease gene sequence from HIV2 infected patient plasma and PBMC obtained at T2 during compound treatment measured after 3 months; type: functional, organism-based; settings: Human immunodeficiency virus 2, subtype B\r\n; summary of the method: as §1
[14] = test system: Human immunodeficiency virus 2; assay: Antiviral activity against HIV 2 subtype B clinical isolate expressing 12T-14Y-19P-40N-41D-61N-62I-96S-99L protease gene sequence from HIV2 infected patient plasma and PBMC obtained before compound treatment measured after 13 months; type: functional, organism-based; settings: Human immunodeficiency virus 2, subtype B\r\n; summary of the method: as §1
[15] = test system: Human immunodeficiency virus 2; assay: Antiviral activity against HIV 2 subtype B clinical isolate expressing 12Q-14R-17G/D-19P-61N-62I-92A protease gene sequence from HIV2 infected patient plasma and PBMC obtained before compound treatment measured after 13 months; type: functional, organism-based; settings: Human immunodeficiency virus 2, subtype B\r\n; summary of the method: as §1
[16] = test system: Human immunodeficiency virus 2; assay: Antiviral activity against Human immunodeficiency virus type 2 (ISOLATE ROD) after 13 months; type: functional, organism-based; settings: Human immunodeficiency virus 2, ISOLATE ROD
Summary of the method: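 Reference strain ROD was tested in the ANRS PBMC assay alongside the clinical isolates, and the 50% inhibitory concentration (IC50) was reported.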

[17] = (§2) Antiviral activity against Human immunodeficiency virus type 1 (BRU ISOLATE) after […]; type: functional; settings: Human immunodeficiency virus 1
[18] = test system: Human immunodeficiency virus type 1 (BRU ISOLATE); assay: as §2; type: functional
[19] = test system: Human immunodeficiency virus 2; assay: Antiviral activity against HIV 2 subtype H expressing 10I-40P-41Y-60H-63N-70T-73G-89L-92E protease gene sequence from HIV2 infected patient plasma and PBMC obtained before compound treatment measured after 13 months; type: functional, organism-based; settings: Human immunodeficiency virus 2, subtype H; summary of the method: as §1

SMILES	IC50 [1] [µM]	IC90 [1] [µM]	IC50 [2] [µM]	IC90 [2] [µM]	IC50 [3] [µM]	IC90 [3] [µM]	IC50 [4] [µM]	IC90 [4] [µM]	IC50 [5] [µM]	IC90 [5] [µM]	IC50 [6] [µM]	IC90 [6] [µM]	IC50 [7] [µM]	IC90 [7] [µM]	IC50 [8] [µM]	IC90 [8] [µM]	IC50 [9] [µM]	IC90 [9] [µM]	IC50 [10] [µM]	IC90 [10] [µM]	further results
CC(C)CN(C[C@@H](O)[C@H](Cc1ccccc1)NC(=O)O[C@H]1CCOC1)S(=O)(=O)c1ccc(N)cc1 [AMPRENAVIR]	10	82	0.6	3.8	4.4	13	0.9	6.8	4	60	0.4	3.5	9.5	31	0.3	1.6	12	96	12	95	IC50 [11]: 0.6 µM; IC90 [11]: 4.6 µM; IC50 [12]: 14 µM; IC90 [12]: 110 µM; IC50 [13]: 17 µM; IC90 [13]: 140 µM; IC50 [14]: 0.4 µM; IC90 [14]: 2.4 µM; IC50 [15]: 0.4 µM; IC90 [15]: 2.8 µM; IC50 [16]: 0.6 µM; IC90 [16]: 4.6 µM; IC50 [17]: 0.02 µM; IC90 [18]: 0.2 µM; IC50 [19]: 0.9 µM; IC90 [19]: 2.7 µM
Cc1c(O)cccc1C(=O)N[C@@H](CSc1ccccc1)[C@H](O)CN1C[C@H]2CCCC[C@H]2C[C@H]1C(=O)NC(C)(C)C [NELFINAVIR]	9	24	0.03	0.3	14	110	0.06	0.8	3.8	53	0.05	0.4	1.2	15	0.2	0.4	> 17.6	> 17.6	10	81	IC50 [11]: 0.2 µM; IC90 [11]: 1 µM; IC50 [12]: 14 µM; IC90 [12]: 107 µM; IC50 [13]: > 17.6 µM; IC90 [13]: > 17.6 µM; IC50 [14]: 0.06 µM; IC90 [14]: 0.2 µM; IC50 [15]: 0.04 µM; IC90 [15]: 0.8 µM; IC50 [16]: 0.05 µM; IC90 [16]: 0.9 µM; IC50 [17]: 0.002 µM; IC90 [17]: 0.1 µM; IC50 [19]: 0.04 µM; IC90 [19]: 0.3 µM
CC(C)(C)NC(=O)[C@@H]1C[C@@H]2CCCC[C@@H]2CN1C[C@@H](O)[C@H](Cc1ccccc1)NC(=O)[C@H](CC(N)=O)NC(=O)c1ccc2ccccc2n1 [SAQUINAVIR]	7.3	31	< 0.006	< 0.006	> 12.5	> 12.5	0.005	0.05	> 12.5	> 12.5	0.002	0.02	0.09	0.7	0.005	0.02	6.4	51	22	180	IC50 [11]: 14 µM; IC90 [11]: 82 µM; IC50 [12]: 8.2 µM; IC90 [12]: 65 µM; IC50 [13]: 6.7 µM; IC90 [13]: 52 µM; IC50 [14]: 0.007 µM; IC90 [14]: 0.02 µM; IC50 [15]: 0.06 µM; IC90 [15]: 0.3 µM; IC50 [16]: 0.01 µM; IC90 [16]: 0.09 µM; IC50 [17]: 0.01 µM; IC90 [17]: 0.04 µM; IC50 [19]: 0.03 µM; IC90 [19]: 0.3 µM
CCC[C@@]1(CCc2ccccc2)CC(O)=C([C@H](CC)c2cccc(NS(=O)(=O)c3ccc(C(F)(F)F)cn3)c2)C(=O)O1 [TIPRANAVIR]	7.3	16	0.3	2.2	6.7	26	0.3	2.5	4.7	14	0.3	2.7	4.1	23	0.4	4.2	2.8	16	4.8	29	IC50 [11]: 0.4 µM; IC90 [11]: 1.7 µM; IC50 [12]: 4.8 µM; IC90 [12]: 17 µM; IC50 [13]: 4 µM; IC90 [13]: 12 µM; IC50 [14]: 0.4 µM; IC90 [14]: 3 µM; IC50 [15]: 0.3 µM; IC90 [15]: 2.6 µM; IC50 [16]: 0.4 µM; IC90 [16]: 3.5 µM; IC50 [17]: 0.05 µM; IC90 [17]: 0.4 µM; IC50 [19]: 0.4 µM; IC90 [19]: 0.8 µM
